According to PubChem BioAssay AID493236 (Broad Institute, 2011):
Records with an inconclusive call do not appear. The source made the active and inactive calls.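 Rule for the calls: active = luminescence cut by more than half of the full-inhibition control window in a dose series; inconclusive = no clear call, values can overlap the other calls; inactive = signal rising instead of falling, or the rest.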

System: proteasome chymotrypsin-like activity (human)
Assay: proteasome chymotrypsin-like activity inhibitors, dose response, counter-screen for HIF pathway activator project, cell-based, U2OS, luminescence, dry powder, set 4 (AID 493236)
How it was run: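 System: U2OS cells. Input: 2,500 U2OS cells per well. Compound dosing: 8-point threefold dilution series, source stock top 16.5 mM. Timing: 24 h plating, 4 h compound, 2 h reagent. Technique: Proteasome-Glo luminescence. Evaluation: percent activity relative to MG132 and DMSO. Controls: MG132 (1 µM) and DMSO. Repeats: each compound tested in duplicate.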

Row | SMILES | outcome
1 | Oc1ccc(CN2CCC3CCCCC3C2)c2cccnc12 (configuration not stated) | inactive
2 | N#CC1(c2ccccc2)CCN(Cc2ccc(O)c3ncccc23)CC1 | inactive
